Measurements as given in ChEMBL document CHEMBL3045797, “Isolation and identification of novel macrocyclic lactones from Streptomyces avermitilis NEAU1069 with acaricidal and nematocidal activity” (2010).

Experiments:
Type in all cases: functional
[1] = tested on: Tetranychus urticae; assay: Acaricidal activity against adult Tetranychus urticae (two-spotted spider mite) in leaves of cowpea plant assessed as number of unhatched eggs at 100 ug/mL at 25 degC measured after 10 days (reference value: 0%)
[2] = tested on: Tetranychus urticae; assay: Acaricidal activity against adult Tetranychus urticae (two-spotted spider mite) in leaves of cowpea plant assessed as number of unhatched eggs at 30 ug/mL at 25 degC measured after 10 days (reference value: 0%)
[3] = tested on: Tetranychus urticae; assay: Acaricidal activity against adult Tetranychus urticae (two-spotted spider mite) in leaves of cowpea plant assessed as mortality at 100 ug/mL at 25 degC measured after 3 days (reference value: 0%); conditions: 72 h
[4] = tested on: Caenorhabditis elegans; assay: Nematocidal activity against Caenorhabditis elegans assessed as immobilized rate at 10 ug/mL at 25 degC for 15 hr (reference value: 5.3 to 6.8%)
In short: (§1)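 Compounds were prepared as 0.1% MeOH solutions and diluted 10-fold in water to give 100 μg/mL test solutions. Immobilized and total C. elegans were counted under a stereomicroscope. Result is % immobilized of all nematodes tested.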

[5] = tested on: Tetranychus urticae; assay: Acaricidal activity against adult Tetranychus urticae (two-spotted spider mite) in leaves of cowpea plant assessed as number of unhatched eggs at 50 ug/mL at 25 degC measured after 10 days (reference value: 0%)
[6] = tested on: Tetranychus urticae; assay: Acaricidal activity against adult Tetranychus urticae (two-spotted spider mite) in leaves of cowpea plant assessed as mortality at 2 ug/mL at 25 degC measured after 3 days (reference value: 0%); conditions: 72 h
[7] = tested on: Tetranychus urticae; assay: Acaricidal activity against adult Tetranychus urticae (two-spotted spider mite) in leaves of cowpea plant assessed as mortality at 50 ug/mL at 25 degC measured after 3 days (reference value: 0%); conditions: 72 h
[8] = tested on: Tetranychus urticae; assay: Acaricidal activity against adult Tetranychus urticae (two-spotted spider mite) in leaves of cowpea plant assessed as mortality at 10 ug/mL at 25 degC measured after 3 days (reference value: 0%); conditions: 72 h
[9] = tested on: Caenorhabditis elegans; assay: Nematocidal activity against Caenorhabditis elegans assessed as immobilized rate at 50 ug/mL at 25 degC for 15 hr (reference value: 5.3 to 6.8%); in short: as §1
[10] = tested on: Caenorhabditis elegans; assay: Nematocidal activity against Caenorhabditis elegans assessed as immobilized rate at 100 ug/mL at 25 degC for 15 hr (reference value: 5.3 to 6.8%); in short: as §1
[11] = tested on: Caenorhabditis elegans; assay: Nematocidal activity against Caenorhabditis elegans assessed as immobilized rate at 2 ug/mL at 25 degC for 15 hr (reference value: 5.3 to 6.8%)
[12] = tested on: Tetranychus urticae; assay: Acaricidal activity against adult Tetranychus urticae (two-spotted spider mite) in leaves of cowpea plant assessed as number of unhatched eggs at 2 ug/mL at 25 degC measured after 10 days (reference value: 0%)
[13] = tested on: Tetranychus urticae; assay: Acaricidal activity against adult Tetranychus urticae (two-spotted spider mite) in leaves of cowpea plant assessed as mortality at 30 ug/mL at 25 degC measured after 3 days (reference value: 0%); conditions: 72 h
[14] = tested on: Tetranychus urticae; assay: Acaricidal activity against adult Tetranychus urticae (two-spotted spider mite) in leaves of cowpea plant assessed as number of unhatched eggs at 10 ug/mL at 25 degC measured after 10 days (reference value: 0%)
[15] = tested on: Caenorhabditis elegans; assay: Nematocidal activity against Caenorhabditis elegans assessed as immobilized rate at 30 ug/mL at 25 degC for 15 hr (reference value: 5.3 to 6.8%)

SMILES	Activity [1] [%]	Activity [2] [%]	mortality at 100 µg/mL [3] [%]	Activity [4] [%]	Activity [5] [%]	mortality at 2 µg/mL [6] [%]	mortality at 50 µg/mL [7] [%]	mortality at 10 µg/mL [8] [%]	Activity [9] [%]	Activity [10] [%]	Activity [11] [%]	Activity [12] [%]	mortality at 30 µg/mL [13] [%]	Activity [14] [%]	Activity [15] [%]
C/C1=C\C[C@@H]2C[C@@H](C[C@]3(C[C@@H](O)[C@H](C)[C@@H](C4CCCCC4)O3)O2)OC(=O)c2cc(C)c(O)cc2/C=C/C=C/[C@H](C)[C@@H]1O	59.8	23.5	100	92.7	43.7	43.9	100	75.6	100	100	43.7	0	96.4	13.9	100
C/C1=C\C[C@@H]2C[C@@H](C[C@]3(C=C[C@H](C)[C@@H](C4CCCCC4)O3)O2)OC(=O)c2cc(C)c(O)cc2/C=C/C=C/[C@H](C)[C@@H]1O	56.7	19.8	100	49.2	37.6	45.2	100	77.1	100	100	13.5	0	92.5	12.1	81.4
CO[C@H]1C[C@H](O[C@H]2[C@H](C)O[C@@H](O[C@@H]3/C(C)=C/C[C@@H]4C[C@@H](C[C@]5(C=C[C@H](C)[C@@H](C6CCCCC6)O5)O4)OC(=O)[C@@H]4C=C(C)[C@@H](O)[C@H]5OC/C(=C\C=C\[C@@H]3C)[C@]54O)C[C@@H]2OC)O[C@@H](C)[C@@H]1O [DORAMECTIN]	47.4	8.9	100	86.5	21.5	26.8	100	62.9	100	100	45.3	0	86.5	0	100
